This note sets out measurements from ChEMBL document CHEMBL3286150, “Discovery of PF-5190457, a Potent, Selective, and Orally Bioavailable Ghrelin Receptor Inverse Agonist Clinical Candidate” (ACS Med Chem Lett, 2014).

Data set [1] addresses T1, Muscarinic acetylcholine receptor M2 (Homo sapiens) (UniProt P08172).
T1 sequence (whole entry): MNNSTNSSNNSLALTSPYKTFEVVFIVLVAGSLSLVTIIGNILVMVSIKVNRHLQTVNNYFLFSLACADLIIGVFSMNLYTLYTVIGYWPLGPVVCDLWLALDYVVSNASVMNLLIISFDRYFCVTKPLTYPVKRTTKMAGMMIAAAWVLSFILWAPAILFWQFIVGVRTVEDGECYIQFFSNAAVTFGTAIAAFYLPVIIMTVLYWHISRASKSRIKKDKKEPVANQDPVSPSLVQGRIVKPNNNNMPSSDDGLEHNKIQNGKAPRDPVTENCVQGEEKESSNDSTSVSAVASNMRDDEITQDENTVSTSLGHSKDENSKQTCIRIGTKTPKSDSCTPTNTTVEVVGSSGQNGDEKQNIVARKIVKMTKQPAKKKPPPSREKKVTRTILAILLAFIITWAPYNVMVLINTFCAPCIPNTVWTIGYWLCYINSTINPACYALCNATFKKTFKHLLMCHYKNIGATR
Put plainly: Antagonist activity at muscarinic M2 receptor (unknown origin) expressed in CHO-K1 CHRM2 beta-arrestin cells assessed as inhibition of oxotremorine S-induced effect after 90 mins. It is filed as cell-based. The procedure, abridged: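 Antagonist mode in a β-arrestin PathHunter format. Kb was determined in the presence of an EC80 concentration of the agonist oxotremorine.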

The target of data set [2] is T2, 5-hydroxytryptamine receptor 2B (Homo sapiens, UniProt P41595). Put plainly: Antagonist activity at 5HT2B receptor (unknown origin).
T2 sequence (P41595 whole entry): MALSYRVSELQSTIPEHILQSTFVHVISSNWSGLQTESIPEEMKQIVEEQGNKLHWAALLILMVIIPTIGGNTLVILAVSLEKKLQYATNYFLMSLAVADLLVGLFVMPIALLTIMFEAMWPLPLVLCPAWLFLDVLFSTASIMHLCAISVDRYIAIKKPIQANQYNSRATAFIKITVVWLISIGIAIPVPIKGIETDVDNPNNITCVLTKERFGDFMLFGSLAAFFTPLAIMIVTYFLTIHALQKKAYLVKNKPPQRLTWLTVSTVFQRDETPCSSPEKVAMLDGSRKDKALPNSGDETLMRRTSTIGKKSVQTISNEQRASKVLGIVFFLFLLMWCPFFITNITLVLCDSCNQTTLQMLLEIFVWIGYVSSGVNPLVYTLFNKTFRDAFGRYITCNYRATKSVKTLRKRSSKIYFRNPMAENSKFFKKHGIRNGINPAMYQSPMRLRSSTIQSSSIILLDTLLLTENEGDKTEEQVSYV
Data set [3] concerns the target T2, 5-hydroxytryptamine receptor 2B. Description: Inhibition of 5HT2B receptor (unknown origin).
A short description of data set [4]: Apparent permeability of the compound in MDCK2 cells. It is filed as ADME, cell-based, Canis lupus familiaris, MDCK-II. Particulars: dog, mdck. The essentials: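 Passive permeability (Papp, 10–6 cm/s) measured in low-efflux MDCKII cells.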
A short description of data set [5]: Oral absorption in portal vein cannulated rat at 10 mg/kg, po. Type of data set: ADME, organism-based. Further details: dose 10 mg/kg, route oral. Particulars: in vivo.
A short description of data set [6]: Apparent intrinsic clearance in human liver microsomes. To be noted: read-out: CLH. It is filed as ADME. The essentials: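 Apparent intrinsic clearance in human liver microsomes, expressed as mL/min/kg. Values are uncorrected for fraction unbound.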
Data set [7] addresses T2, 5-hydroxytryptamine receptor 2B. Put plainly: Agonist activity at 5HT2B receptor (unknown origin).
The target in data set [8] is Voltage-gated inwardly rectifying potassium channel KCNH2 (Homo sapiens, UniProt Q12809). Put plainly: Inhibition of human ERG.
Voltage-gated inwardly rectifying potassium channel KCNH2, sequence (Q12809 whole entry): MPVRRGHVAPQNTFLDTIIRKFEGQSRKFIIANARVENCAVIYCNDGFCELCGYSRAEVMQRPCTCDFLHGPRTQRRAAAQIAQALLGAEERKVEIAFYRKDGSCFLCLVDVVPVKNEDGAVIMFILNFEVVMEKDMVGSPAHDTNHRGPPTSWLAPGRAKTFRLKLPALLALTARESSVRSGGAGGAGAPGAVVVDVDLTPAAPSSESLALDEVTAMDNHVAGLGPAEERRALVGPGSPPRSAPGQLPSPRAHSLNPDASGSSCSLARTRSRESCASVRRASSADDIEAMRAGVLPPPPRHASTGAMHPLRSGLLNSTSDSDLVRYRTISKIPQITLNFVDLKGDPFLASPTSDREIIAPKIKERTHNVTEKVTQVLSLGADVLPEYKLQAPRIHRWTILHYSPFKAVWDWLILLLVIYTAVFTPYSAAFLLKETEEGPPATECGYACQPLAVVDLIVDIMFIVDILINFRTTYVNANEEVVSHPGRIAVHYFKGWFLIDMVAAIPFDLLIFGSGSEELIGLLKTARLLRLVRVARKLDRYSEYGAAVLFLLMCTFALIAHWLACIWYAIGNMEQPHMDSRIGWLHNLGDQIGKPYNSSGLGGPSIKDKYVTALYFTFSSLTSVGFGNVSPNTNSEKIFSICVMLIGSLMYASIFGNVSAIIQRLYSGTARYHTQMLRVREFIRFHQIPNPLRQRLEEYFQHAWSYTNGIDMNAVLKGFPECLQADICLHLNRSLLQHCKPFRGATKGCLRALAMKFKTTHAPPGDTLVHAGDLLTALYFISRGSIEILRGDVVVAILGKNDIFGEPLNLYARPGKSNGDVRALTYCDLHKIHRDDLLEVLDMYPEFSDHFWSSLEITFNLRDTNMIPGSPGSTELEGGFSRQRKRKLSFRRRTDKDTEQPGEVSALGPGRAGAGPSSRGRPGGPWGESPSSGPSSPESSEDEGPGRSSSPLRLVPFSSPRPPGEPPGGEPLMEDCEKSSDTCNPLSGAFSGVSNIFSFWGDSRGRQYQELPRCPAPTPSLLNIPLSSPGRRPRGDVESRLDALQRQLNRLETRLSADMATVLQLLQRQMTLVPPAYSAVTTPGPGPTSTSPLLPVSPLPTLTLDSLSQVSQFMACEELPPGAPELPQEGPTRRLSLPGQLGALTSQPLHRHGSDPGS
Data set [9] has as its target T3, Growth hormone secretagogue receptor type 1 (Homo sapiens, UniProt Q92847). Description: Inverse agonist activity at human ghrelin receptor expressed in HEK293 cells assessed as inhibition of ghrelin-induced europium-labeled GTP-gamma-S binding by DELFIA. It is filed as cell-based. The procedure, abridged:
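GTP-γ-S functional assay run in agonist/antagonist/inverse-agonist mode. Minimum percent effect is reported, with negative values denoting inverse agonism. Values are geometric means ± standard error of ≥3 measurements unless noted.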
In general terms: GTPγS is a poorly hydrolysed GTP analogue; its binding reports G protein activation.

Another data set has as its system MDCK. Put plainly: Efflux ratio of permeability from basolateral to apical over apical to basolateral side in MDCK cells expressing human MDR1. To be noted: dog.
A further data set is filed under the species Homo sapiens. Description: Selectivity ratio of pKb for muscarinic M2 receptor (unknown origin) expressed in CHO-K1 CHRM2 beta-arrestin cells to Ki for human ghrelin receptor expressed. Type of data set: cell-based. The essentials: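 Ratio of the M2 Kb (β-arrestin PathHunter antagonist format, EC80 oxotremorine) over the human ghrelin receptor functional Ki (GTP-γ-S assay).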

Data set [10] addresses T3, Growth hormone secretagogue receptor type 1. Description: Displacement of [125I]ghrelin from human ghrelin receptor expressed in HEK293 cells after 8 hrs by scintillation proximity assay. Type of data set: cell-based. The procedure, abridged:
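Human ghrelin receptor binding measured by scintillation proximity assay. Values are geometric means of at least 3 measurements, unless noted otherwise.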
(In general: In a radioligand displacement assay an active substance lowers the binding of a labelled ligand.)

The target of data set [11] is T4, D(4) dopamine receptor (Homo sapiens) (UniProt P21917).
T4 sequence (whole entry): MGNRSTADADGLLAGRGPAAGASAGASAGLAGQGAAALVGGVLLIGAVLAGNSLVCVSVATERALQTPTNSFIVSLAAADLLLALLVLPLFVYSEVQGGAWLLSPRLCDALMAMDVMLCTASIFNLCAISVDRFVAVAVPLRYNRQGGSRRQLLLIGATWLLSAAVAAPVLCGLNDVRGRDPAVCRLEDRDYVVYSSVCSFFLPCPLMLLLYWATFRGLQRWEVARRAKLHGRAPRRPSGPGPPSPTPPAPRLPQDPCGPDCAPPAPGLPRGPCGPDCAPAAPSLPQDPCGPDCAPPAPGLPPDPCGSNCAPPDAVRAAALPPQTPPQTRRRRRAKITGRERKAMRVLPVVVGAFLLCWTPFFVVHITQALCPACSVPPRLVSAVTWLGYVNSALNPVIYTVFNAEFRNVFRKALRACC
Description: Activity at dopamine D4 receptor (unknown origin) at 10 uM.

For data set [12], the target named is D(3) dopamine receptor (Homo sapiens) (UniProt P35462). Put plainly: Activity at dopamine D3 receptor (unknown origin) at 10 uM.
D(3) dopamine receptor (Homo sapiens), sequence (P35462 whole entry): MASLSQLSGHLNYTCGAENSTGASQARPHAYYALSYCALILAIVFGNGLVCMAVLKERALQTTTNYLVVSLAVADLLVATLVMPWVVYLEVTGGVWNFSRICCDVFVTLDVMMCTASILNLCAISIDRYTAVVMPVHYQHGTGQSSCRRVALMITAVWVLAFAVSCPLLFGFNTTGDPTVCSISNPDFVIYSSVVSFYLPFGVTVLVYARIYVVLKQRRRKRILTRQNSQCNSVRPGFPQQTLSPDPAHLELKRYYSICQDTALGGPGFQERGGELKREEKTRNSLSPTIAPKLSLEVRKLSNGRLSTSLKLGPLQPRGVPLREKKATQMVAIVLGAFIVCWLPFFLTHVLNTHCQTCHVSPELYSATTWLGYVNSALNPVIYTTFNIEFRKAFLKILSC
Data set [13] deals with T5, Alpha-2C adrenergic receptor (Homo sapiens) (UniProt P18825).
T5 sequence (whole entry): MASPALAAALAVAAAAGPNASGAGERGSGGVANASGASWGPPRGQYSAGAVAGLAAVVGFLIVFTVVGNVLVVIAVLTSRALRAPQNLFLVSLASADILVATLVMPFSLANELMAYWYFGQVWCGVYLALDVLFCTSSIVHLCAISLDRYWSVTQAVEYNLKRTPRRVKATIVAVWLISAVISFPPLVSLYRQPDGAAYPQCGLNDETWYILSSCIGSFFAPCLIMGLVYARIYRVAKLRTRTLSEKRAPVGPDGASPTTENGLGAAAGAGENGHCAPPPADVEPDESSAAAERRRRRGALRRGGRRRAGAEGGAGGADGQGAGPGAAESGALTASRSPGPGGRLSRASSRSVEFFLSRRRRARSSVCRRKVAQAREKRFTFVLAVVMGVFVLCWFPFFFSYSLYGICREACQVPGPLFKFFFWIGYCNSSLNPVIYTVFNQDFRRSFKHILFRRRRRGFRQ
Put plainly: Activity at adrenergic alpha2C receptor (unknown origin) at 10 uM.

Data set [14] has as its target T6, Alpha-2A adrenergic receptor (Homo sapiens) (UniProt P08913).
T6 sequence (whole entry): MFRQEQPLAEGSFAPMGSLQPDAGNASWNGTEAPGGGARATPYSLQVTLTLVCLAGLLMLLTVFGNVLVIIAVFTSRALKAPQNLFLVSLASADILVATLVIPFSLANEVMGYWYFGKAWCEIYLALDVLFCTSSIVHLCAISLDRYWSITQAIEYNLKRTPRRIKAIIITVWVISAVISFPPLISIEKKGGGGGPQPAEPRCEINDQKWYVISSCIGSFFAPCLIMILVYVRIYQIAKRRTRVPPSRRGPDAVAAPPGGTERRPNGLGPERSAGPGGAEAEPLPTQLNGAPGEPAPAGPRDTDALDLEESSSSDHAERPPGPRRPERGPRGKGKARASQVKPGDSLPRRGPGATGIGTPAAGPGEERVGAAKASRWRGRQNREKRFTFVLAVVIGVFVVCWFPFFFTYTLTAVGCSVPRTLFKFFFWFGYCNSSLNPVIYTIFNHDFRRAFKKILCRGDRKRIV
Description: Activity at adrenergic alpha2A receptor (unknown origin) at 10 uM.

The target of data set [15] is D(2) dopamine receptor (Homo sapiens) (UniProt P14416). Description: Activity at dopamine D2S receptor (unknown origin) at 10 uM.
D(2) dopamine receptor (Homo sapiens), sequence (P14416 whole entry): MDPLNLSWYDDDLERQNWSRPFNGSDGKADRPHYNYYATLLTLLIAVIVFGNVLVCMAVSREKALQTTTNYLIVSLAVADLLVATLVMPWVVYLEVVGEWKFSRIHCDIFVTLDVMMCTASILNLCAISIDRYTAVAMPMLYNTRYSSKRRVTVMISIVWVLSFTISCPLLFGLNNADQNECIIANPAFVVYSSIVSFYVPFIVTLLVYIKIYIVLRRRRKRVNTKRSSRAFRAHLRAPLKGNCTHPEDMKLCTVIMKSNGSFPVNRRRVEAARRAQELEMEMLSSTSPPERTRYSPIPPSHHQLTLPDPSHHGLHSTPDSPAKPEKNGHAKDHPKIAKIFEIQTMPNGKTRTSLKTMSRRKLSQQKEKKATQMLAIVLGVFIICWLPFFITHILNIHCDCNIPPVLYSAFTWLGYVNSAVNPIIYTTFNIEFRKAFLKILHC
For data set [16], the target named is Histamine H1 receptor (Homo sapiens) (UniProt P35367). Description: Activity at histamine H1 receptor (unknown origin) at 10 uM.
Histamine H1 receptor (Homo sapiens), sequence (P35367 whole entry): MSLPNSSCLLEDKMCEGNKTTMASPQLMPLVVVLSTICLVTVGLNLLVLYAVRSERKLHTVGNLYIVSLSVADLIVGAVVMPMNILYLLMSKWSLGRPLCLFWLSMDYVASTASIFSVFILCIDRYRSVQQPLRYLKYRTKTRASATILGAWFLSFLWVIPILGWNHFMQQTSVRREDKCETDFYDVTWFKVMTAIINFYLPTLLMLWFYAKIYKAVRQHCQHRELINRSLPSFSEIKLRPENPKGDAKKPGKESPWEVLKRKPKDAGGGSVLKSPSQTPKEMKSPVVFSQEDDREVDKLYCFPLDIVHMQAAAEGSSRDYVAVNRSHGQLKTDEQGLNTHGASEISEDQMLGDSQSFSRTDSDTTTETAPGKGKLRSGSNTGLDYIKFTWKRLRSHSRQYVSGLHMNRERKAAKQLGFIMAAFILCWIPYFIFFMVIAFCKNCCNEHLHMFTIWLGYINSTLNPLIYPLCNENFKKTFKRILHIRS

Calls of active or inactive are those of the source. The rule behind the calls is not given here.

T3 sequence (Q92847 whole entry): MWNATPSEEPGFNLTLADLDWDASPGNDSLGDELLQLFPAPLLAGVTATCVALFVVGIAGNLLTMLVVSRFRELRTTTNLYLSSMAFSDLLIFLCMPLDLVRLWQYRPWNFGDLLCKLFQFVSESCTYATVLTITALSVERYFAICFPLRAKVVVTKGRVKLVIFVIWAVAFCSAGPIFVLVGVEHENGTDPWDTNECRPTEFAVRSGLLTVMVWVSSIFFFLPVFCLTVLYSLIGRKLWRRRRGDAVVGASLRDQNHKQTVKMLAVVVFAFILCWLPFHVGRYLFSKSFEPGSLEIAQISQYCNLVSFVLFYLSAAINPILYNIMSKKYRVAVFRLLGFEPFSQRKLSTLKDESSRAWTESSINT

`COc1ccc(CC(=O)N2CCC3(CC2)CN([C@@H]2CCc4cc(-c5cc(C)ncn5)ccc42)C3)nc1`: in data set [1], the pKb (usually the Kb on a negative log10 scale, so that one unit is a factor of ten) turned out to be 5.66.

For `Cc1cc(-c2ccc3c(c2)CC[C@H]3N2CC3(CCN(C(=O)Cc4cn5cc(C)sc5n4)CC3)C2)ncn1` [PF-5190457], the inhibition result in data set [2] is “inactive”. For the same compound, the values for the IC50 in [3] and in data set [8] were 3700 nM and 6900 nM, respectively. For the same compound, the Papp (commonly a coefficient for how fast a substance crosses the barrier) in [4] came to 5 ×10⁻⁶ cm/s. This compound showed a Fa in data set [5] of 100%. Besides, in data set [6], the CLint scaled came out at 21 mL/min/kg. For the same compound, the result in data set [7] was inactive. Moreover, the inhibition constant (Ki) in data set [9] and in data set [10] was 6.61 nM in each case. Moreover, the figures for the Ratio in the data set on MDCK and in the data set filed under Homo sapiens were 7.2 and 266, respectively. Also, in [1], the pKb was 5.71.

Consider `Cc1cn2cc(CC(=O)N3CCC4(CC3)CN([C@@H]3CCc5cc(-c6ccc(C(N)=O)nc6)ccc53)C4)nc2s1`, for which the Ratio with MDCK is more than 18.2. Further, in data set [1], the pKb was 6.48.

For `COc1ccc(CC(=O)N2CCC3(CC2)CN([C@@H]2CCc4cc(-c5ccncn5)ccc42)C3)nc1`, the apparent permeability coefficient (Papp) in data set [4] came to 15 ×10⁻⁶ cm/s. Further, the CLint scaled in data set [6] is 82 mL/min/kg. For the same compound, the Ratio in the data set on MDCK was 5.4. Besides, in data set [1], the negative logarithm of the Kb (pKb) is 6.08.

For the compound `COc1ccc(CC(=O)N2CCC3(CC2)CN([C@@H]2CCc4cc(-c5nccc(C)n5)ccc42)C3)nc1`, in [4], the apparent permeability (Papp) worked out at 10 ×10⁻⁶ cm/s. Moreover, the CLint scaled in data set [6] is 17 mL/min/kg. The Ki – broadly, a measure of affinity in units of concentration, obtained from inhibition or displacement – in [9] was 50.1 nM. Further, the Ratio in the data set with MDCK came out at 3.7; in the data set listed under Homo sapiens, 20. For the same compound, in [1], the negative logarithm of the Kb (pKb) stood at 6.09.

For the compound `Cc1cn2cc(CC(=O)N3CCC4(CC3)CN([C@@H]3CCc5cc(-c6ncccn6)ccc53)C4)nc2s1`, the Papp in data set [4] stood at 11 ×10⁻⁶ cm/s. The CLint scaled in data set [6] is 18 mL/min/kg. Also, the Ki in data set [9] is 6.61 nM; in [10], 4.57 nM. In addition, the Ratio with MDCK was determined as 5.4; in the data set listed under Homo sapiens, 47. Besides, in data set [1], the negative logarithm of the Kb (pKb) turned out to be 6.41.

For the compound `COc1ccc(CC(=O)N2CCC3(CC2)CN([C@@H]2CCc4cc(-c5ncccn5)ccc42)C3)cc1`, the result in [11], in [12], in data set [13], in data set [14], in data set [15] and in data set [16] was Active. For the same compound, the negative-log Kb (pKb) in data set [1] is 5.94.

As to `COc1ccc(CC(=O)N2CCC3(CC2)CN([C@@H]2CCc4cc(-c5ncccn5)ccc42)C3)nc1`, the Ki in [9] is 25.1 nM. Also, in [1], the negative-log Kb (pKb) was 6.18.

For `COc1ccc(CC(=O)N2CCC3(CC2)CN([C@@H]2CCc4cc(-c5ncc(C)cn5)ccc42)C3)nc1`, the Ki in data set [9] is 85.1 nM. Also, in data set [1], the negative logarithm of the Kb (pKb) worked out at 5.86.
